# Assay outcomes (PubChem)
# SR-BI HDL uptake – inhibitors of SR-BI mediated HDL lipid uptake, primary screen, ldlA[mSR-BI] cells, fluorescence, single point; hit rate 0.96% among 320,000; inhibition, % at 12.5 µM; Scavenger receptor class B member 1 (Mus musculus), Q61009; ldlA[mSR-BI] CHO cells, DiI-HDL uptake fluorescence, 3 h;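 active = mean replicate inhibition of at least 70% and a set share of replicates each scoring 70 or more; inconclusive = meets just one of the two criteria; inactive = fails both criteria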;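 note: 0% = median of neutral control wells and 100% = median of positive control wells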
# Target sequence (Q61009 whole entry, looked up): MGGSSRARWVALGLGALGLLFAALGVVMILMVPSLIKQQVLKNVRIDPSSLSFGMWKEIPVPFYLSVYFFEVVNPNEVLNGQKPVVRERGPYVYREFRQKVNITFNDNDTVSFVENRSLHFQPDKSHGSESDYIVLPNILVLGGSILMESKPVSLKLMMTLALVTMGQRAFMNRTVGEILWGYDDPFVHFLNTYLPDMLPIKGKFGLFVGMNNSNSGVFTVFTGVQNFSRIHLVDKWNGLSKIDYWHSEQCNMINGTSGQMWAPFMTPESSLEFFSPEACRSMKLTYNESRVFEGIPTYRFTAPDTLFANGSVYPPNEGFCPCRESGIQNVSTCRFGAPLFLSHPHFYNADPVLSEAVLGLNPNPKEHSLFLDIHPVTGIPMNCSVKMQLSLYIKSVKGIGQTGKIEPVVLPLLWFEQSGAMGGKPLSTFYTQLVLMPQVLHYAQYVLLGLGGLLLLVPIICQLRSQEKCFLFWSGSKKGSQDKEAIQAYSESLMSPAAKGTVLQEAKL
# Wnt bcat act – Wnt/beta-catenin pathway activators, primary screen, cell-based, plate reader, single point | Wnt/beta-catenin reporter cell assay, activator | activation, % at 9.35 µM | hit rate 1.2% among 300,000; in the data active = activation above about 30%, passing the limit was not always enough; inconclusive = no clear call, values can overlap the other calls;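 note: 0% = neutral control wells and 100% = positive control wells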
# SR-BI DiI-HDL act – activators of SR-BI mediated DiI-HDL uptake, primary screen, ldlA[mSR-BI] CHO cells, DiI fluorescence. 3 h; 100 = double the neutral-control signal. activation, % at 12.5 µM. hit rate 0.096% among 320,000. AID 504775, 2011;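 active = mean replicate activation of at least 60% and every replicate at or above 60%; inconclusive = mean or all-replicate condition met, but not both; inactive = mean below 60% and not all replicates reaching 60%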;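 note: 0% = median plate neutral-control signal and 100% = twice that signal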
#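 Material: SR-BI-overexpressing, LDLR-lacking CHO cells | Dosing: Single compound concentration, delivered by pin transfer | Probe or stimulus: Labelled HDL, 10 µg/mL | Signal: Bottom-read cell fluorescence after medium removal, ex 550/em 595 nm | Schedule: 3 h, 37 °C | Evaluation: HDL uptake via cellular fluorescence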
# HSF1 activator – HSF-1 activators, primary screen, NIH3T3-HGL cells, MG132 stress, luminescence, single point; NIH3T3-HGL HSF-1 luciferase reporter, 8 h; 100% = twice DMSO control signal; activation, % at 9 µM; hit rate 1.7% among 300,000;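 active = mean replicate activation of at least 50% with a set share of replicates each reaching 50%; inconclusive = only one of those two conditions met; inactive = mean below 50% and too few replicates reaching it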;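 note: 0% = median of the neutral control wells and 100% = twice that signal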
# MITF TRPM1 HTS – activators of MITF-driven TRPM1 promoter reporter, primary screen, cell-based, SK-MEL-5, luciferase, single point; activation, % at 12.5 µM; hit rate 0.75% among 300,000; SK-MEL-5 TRPM1-promoter luciferase, 24 h; % of positive control, neutral wells = 0;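 active = mean activation of at least 80% with every replicate also reaching 80%; inconclusive = mean reaches 80% but some replicate falls short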;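 note: 0% = neutral control wells and 100% = parthenolide positive control wells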
# * hit, by the source's call; u = inconclusive; x = no result given. A selection: hits, their analogues and other compounds. The true share with any hit is near 3.6%.
SMILES,SR-BI HDL uptake,Wnt bcat act,SR-BI DiI-HDL act,HSF1 activator,MITF TRPM1 HTS
COC(=O)[C@H](Cc1ccccc1)N1CC(N2CCCC2)CS1(=O)=O (some centres not stated),x,-3,x,x,x
Cc1cnc2nc(-c3ccccc3)ccc2c1,x,5,x,x,x
O=S(=O)(c1ccccc1)n1ccc(-c2cnc(-c3ccccc3)s2)n1,-19,45*,19,-15,98*
O=C(CSc1c2c(nc3cc(Cl)ccc13)CCCC2)NCc1ccco1,15,8,x,u,3
CC1(C(=O)NS(=O)(=O)c2cccs2)CCN1C(=O)c1ccco1 (configuration not stated),x,1,x,x,x
Cc1ccc(C(=O)Nc2ccc(NC(=O)c3ccco3)c(C)c2)cc1,x,13,x,30,91*
COc1cccc(CNC(=O)Cc2csc(NC(=O)Nc3ccccc3OC)n2)c1,78*,1,-78,17,4
CCCCn1cnc2c(oc3nc4c(cc32)CCCC4)c1=O,1,28,-1,53*,x
COc1ccc(-c2[nH]c(-c3ccc(C)cc3)nc2SCC(=O)NC2CCCC2)cc1,80*,-11,-80,-20,x
COc1ccccc1NC(=O)Nc1nc(CC(=O)NCc2ccc(F)cc2)cs1,72*,3,-72,7,4
OC(c1ccc(F)cc1)c1nc(-c2cccc(F)c2)cs1 (configuration not stated),x,-3,x,x,x
COc1cc(N(C)C)ccc1[C@]1(O)C(=O)N(C)c2ccc(Br)cc21,x,-1,x,x,x
CC(=O)c1c(C)nn(C(=O)c2cccs2)c1C,-23,-3,23,-5,5
COc1ccc(-c2nc3scc(-c4ccccc4)n3n2)cc1,52,4,-52,121*,-6
COc1ccc(N=C2S/C(=C\c3ccc(OC(C)C(=O)O)c(OC)c3)C(=O)N2CCc2c[nH]c3ccccc23)cc1 (configuration not stated),75*,-10,-75,-7,-11
Cn1c(COc2ccccc2Br)nc2ccccc21,8,5,-8,70*,x
O=C(/C=C/c1ccc(Cl)cc1)NC(=S)Nc1ccc(NC(=O)c2ccco2)cc1,24,x,-24,64*,-15
CCCc1cc(-c2ccc3c(c2)COc2c4ccccc4nn2-3)on1,52,36*,-52,37,u
C[C@H](CO)N1C[C@H](C)[C@@H](CN(C)C(=O)c2ccncc2)OCc2cn(nn2)CCCC1=O,x,0,x,x,x
CC(C)OC(=O)c1c(NC(=O)Cn2cnc([N+](=O)[O-])n2)sc2c1CCCC2,75*,-1,x,58*,-2
Cc1nn(-c2ccccc2)c(C)c1/C=N/Nc1nc2ccccc2[nH]1,57,173*,-57,423*,25
CC(C)(C)OC(=O)N1CCC(NC(=O)c2ncn(Cc3ccccc3)c2C(=O)NC2CCN(C(=O)OC(C)(C)C)CC2)CC1,-24,-6,24,x,432*
CC(C)(C)NC(=O)C1c2ccccc2OCC(=O)N1Cc1ccccc1 (configuration not stated),x,-1,x,x,x
NC(=O)C1CC(=O)N(c2ccc(OCC(=O)Nc3ccccc3F)cc2)C1 (configuration not stated),-29,34*,29,x,68
COc1cc(/C=N/Nc2ccc(Cl)c(C(=O)O)c2)ccc1OC(=O)c1cccs1,-11,37*,11,x,-5
SMILES,SR-BI HDL uptake,Wnt bcat act,SR-BI DiI-HDL act,HSF1 activator,MITF TRPM1 HTS
CCNC(=O)C1CCCN(C(=O)c2ccc(F)c(Cl)c2)CC1 (configuration not stated),x,-6,x,x,x
COc1cccc(NC(=S)Nc2ccc(O)cc2)c1,2,5,-2,14,28
C[C@@H]1CN([C@H](C)CO)C(=O)CCCn2nncc2CO[C@H]1CN(C)S(=O)(=O)c1cccc(C#N)c1,x,-1,x,x,x
O=C(Nc1nc2ccccc2[nH]1)c1ccccc1,14,x,-14,32,-8
Cc1ccc(NC(=S)Nc2cccc3cnccc23)cc1,10,26,-10,23,-11
O=C(Nc1cccc2cccnc12)c1ccccc1Cl,x,11,x,91*,x
S=C(N/N=C/c1ccco1)NC1CC2CCC1C2 (configuration not stated),25,11,-25,58*,32
CCOc1cc(-c2ccccc2)nc2c1CN(S(=O)(=O)c1ccc(C)cc1)C(c1cccc(Cl)c1)C2 (configuration not stated),x,-3,x,x,x
O=C(COc1ccc(C(=O)c2ccccc2)cc1)NC1CCCCC1,-69,-3,69*,1,10
O=C(N[C@@H]1C/C=C\C[C@@H](CC(=O)N(CCO)Cc2ccccc2)C(=O)NC[C@H](c2ccccc2)OC1=O)OCC1c2ccccc2-c2ccccc21,53,-1,-53,x,-2
COc1ccc(NC(=S)Nc2ccc3nccnc3c2)cc1,-27,x,27,36,88*
CCCCOc1ccc(C(=O)N=c2sccn2C)cc1OC,46,37*,-46,12,u
O=c1c2ccccc2cnn1-c1ccc(Br)cc1,-6,x,6,30,23
Cc1ccc(-c2cc(N)n(-c3ccc(F)cc3)n2)cc1,-1,9,1,12,100*
O=C(CCl)N1CCN2C(=O)c3ccccc3C12c1ccc(Cl)cc1 (configuration not stated),-12,-1,12,76*,-57
COc1ccc(/C=N/Nc2ccc(C(=O)O)cc2)cc1Br,16,-6,-16,-82,-44
Cc1nnc(NC(=O)c2cccc(F)c2)s1,-5,x,5,10,6
NC(=O)c1ccc(C(F)(F)F)n(Cc2cccc(Cl)c2)c1=O,18,x,-18,64*,18
O=C(CNC(=O)c1ccccc1)OC1CCCCC1,-20,47*,20,5,47
O=C(Nc1ccc(Br)cc1)c1ccco1,-2,23,2,18,91*
Cc1ccc2nc(COc3ccc(Cl)cc3)cc(=O)n2c1,-5,13,5,66*,68
CC(=O)N(C)C[C@@H]1OCc2ccccc2-c2c(n(C)c3ccccc23)C(=O)N([C@@H](C)CO)C[C@@H]1C,x,-1,x,x,x
Cc1[nH]n(-c2ccccc2)c(=O)c1C=NCc1ccncc1,x,4,x,1,18
